An excerpt weighted towards active compounds, which were near 5.3% of everything screened.
EphB4 ephrin blk: antagonists of human EphB4-ephrin-B2 interaction. 0.15% of 97,000 active. AID 720. EphB4 LBD / TNYL-RAW-Alexa532 peptide, fluorescence polarization. P54760. inhibition, % at 7 µM;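 active = inhibition above the screen-wide mean inhibition plus 3 SD, cut at about 15% in these data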;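 also: 0% = DMSO wells and 100% = excess unlabeled TNYL-RAW peptide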
Cav32 inh: human Cav3.2 channel inhibition, primary screen; 4% of 100,000 active; O95180; Cav3.2-expressing cells, Fluo-4 calcium fluorescence FDSS; stronger effect = lower value; AID 449739; B-score at 10 µM;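 active = single-dose well whose peak fluorescence ratio is a statistical outlier from its plate by either plate-standardised score or position-corrected B-score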
FAK blocker: blocks human focal adhesion kinase activity; inhibition, %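 (tested at 7 µM)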; 0.84% of 97,000 active; biochemical FAK kinase activity assay; in the data active = inhibition above about 19%;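 also: 0% = DMSO and 100% = reference compound high control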
PLK1 kinase inh: inhibitors of human PLK1 kinase | recombinant PLK1 kinase, TR-FRET peptide phosphorylation | inhibition, % at 10 µM | 0.53% of 97,000 active;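 active = inhibition of 50% or more in the single-concentration screen; inactive = inhibition below 50%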;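 also: 0% = DMSO max control and 100% = H-89 dihydrochloride min control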
Rev-RRE block: inhibitors of HIV-1 Rev-RRE RNA interaction; P05866; Rev peptide-RRE RNA binding, FRET; inhibition, % at 8 µM; 0.79% of 97,000 active; AID 704;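 active = inhibition above the screen-wide mean plus 3 SD, cut at about 35% in these data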;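 also: 0% = median DMSO wells and 100% = median Neomycin B control wells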
Target sequence (P05866 whole entry, looked up): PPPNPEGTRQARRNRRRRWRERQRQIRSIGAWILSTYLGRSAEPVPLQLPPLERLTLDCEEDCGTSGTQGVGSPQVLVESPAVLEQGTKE
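Test system – labelled RRE RNA duplex and labelled Rev peptide · Reagent – labelled Rev peptide · Doses – one concentration, 8 µM nominal · Incubation – 5 + 15 min at 25 °C · Signal – FRET fluorescence readout · Read-out basis – % inhibition of FRET ratio versus controls · Control set – DMSO wells as 0% and neomycin B wells as 100% inhibition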
PLK1 PBD inh: Plk1 (human) PBD binding inhibition. inhibition, %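 (tested at about 20 µM)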. AID 693. 0.13% of 97,000 active. Plk1 PBD phosphopeptide binding, fluorescence polarization. P53350; in the data active = inhibition above about 34%, passing the limit was not always enough
The depositor's hits bear a star; . = no result shown; [ ] = dose if it differs, or a comment.

SMILES	EphB4 ephrin blk	Cav32 inh	FAK blocker	PLK1 kinase inh	Rev-RRE block	PLK1 PBD inh
O=c1cc(-c2ccccc2Cl)oc2c(NS(=O)(=O)c3cccs3)ccc(O)c12	.	-2.7	.	.	.	.
COc1cc(/C=C2\S/C(=N/S(=O)(=O)c3ccc(C)cc3)NC2=O)c([N+](=O)[O-])cc1OC	-3	-5.3*	-6	-7	17	9
Cc1cccc(Nc2nc(NCc3ccco3)nc(N3CCOCC3)n2)c1	8	-4.7*	7	-3	9	-9
CCCCOCCCNC(=O)CCCOc1ccccc1	-5	0.17	0	-12	3	-22
Cc1cccc(CN2C(=O)N/C(=C/c3cc(C)n(-c4cc(C)ccn4)c3C)C2=O)c1	3	-0.08	1	-7	9	6
COc1cccc(C(c2nnnn2CCc2ccccc2)N2CCN(c3ccccc3)CC2)c1OC (centres undefined)	-4	-4.2*	5	-2	-1	15
CC(Oc1ccc(Cl)cc1Cl)c1nc(-c2ccc(NC(=O)c3ccco3)cc2)no1 (centres undefined)	0	-1.7	0	-4	11	3
O=C(Nc1cccc2c1CCCC2)c1ccncc1	-8	1.5	1	-1	-2	-9
CCOC(=O)c1c(-c2ccc(OC)cc2)csc1NC(=O)CSc1ccccc1	-3	-4.8*	4	-10	9	11
CC(=O)Nc1cccc(NC(=O)CSc2nnc(Cc3cccn3C)n2-c2ccc(F)cc2)c1	-7	-0.97	-2	10	0	-28
Cc1ccc(Cn2c(C(C)Nc3nc(C)cs3)nc3cc(Cl)c(Cl)cc32)cc1 (centres undefined)	.	-0.25	.	.	.	.
COc1ccc(NC(=O)CSc2nc3c(c(-c4cccs4)c2C#N)CN(C)CC3)cc1OC	5	-1.4	9	-9	63*	-5
COc1cc(N)c(Cl)cc1C(=O)N[C@@H]1CCN(CCCOc2ccc(F)cc2)C[C@@H]1OC	.	-0.023	.	.	.	.
O=C(CSc1nnc(CNc2ccc(Cl)cc2)o1)Nc1nc2ccccc2s1	8	0.18	-1	56*	10	-8
O=C(Nc1ccc2c(c1)CCC2)C1CCN(c2c3c(nc4ncnn24)CCC3)CC1	5	2.8*	10	-5	3	-12
Clc1ccc(-c2nnc(SCc3nc(-c4ccccc4)no3)o2)cc1	8	0.0014	-8	-7	10	-14
CCCCNC(=O)CS(=O)Cc1nc(-c2ccc(C)cc2)oc1C (centres undefined)	-7	-2.4	-2	-14	0	6
CC(C)(C)n1nnnc1C(c1ccc(C(F)(F)F)cc1)N(Cc1ccccc1)Cc1ccco1 (centres undefined)	-2	.	-4	-8	2	-21
Cc1cccc2cc(CN(Cc3ccc(F)cc3)C(=O)N(C)C)c3nnnn3c12	5	-6.1*	2	-8	11	6
COc1cccc(C(c2nnnn2Cc2ccco2)N2CCN(c3cccc(C)c3C)CC2)c1OC (centres undefined)	1	-6.9*	-1	-12	7	-13
O=C(O)CCCN=CC1=C(O)C(C(=O)c2ccccc2)CCC1=O (centres undefined)	-9	-1.9	-1	-12	1	-2
CCc1ccc(OCC(=O)NCCOc2ccccc2)cc1	2	-4.4*	2	-1	4	15
COc1cccc(C(=O)N2CCN(S(=O)(=O)Cc3ccccc3)CC2)c1OC	-11	-0.27	2	-4	-2	-3
COc1ccc(N2C(=O)CSC2c2ccc3c(c2)OCO3)cc1 (centres undefined)	6	0.24	-1	-12	5	1
Clc1ccc(Cn2ncc3c(NCc4ccco4)ncnc32)c(Cl)c1	3	-5.8*	2	4	12	18
SMILES	EphB4 ephrin blk	Cav32 inh	FAK blocker	PLK1 kinase inh	Rev-RRE block	PLK1 PBD inh
CC(C)C(=O)Nc1ccc(C(=O)c2ccccc2)cc1	5	0.96	1	-9	2	4
CCOC(=O)C1CCCN(C(=O)c2cc(Nc3ccc(OC)cc3)nc3ccccc23)C1 (centres undefined)	7	-5.5*	-1	-4	9	-26
Cc1ccc(C(c2nnnn2C(C)(C)C)N(Cc2ccco2)Cc2cccs2)cc1 (centres undefined)	.	-5.1*	.	.	.	.
Cc1cc2cc(CN(C(=O)C3CC3)C3CCCC3)c3nnnn3c2cc1C	.	-4.9*	.	.	.	.
COc1ccccc1NC(C)=O	.	0.54	.	.	.	.
CCOP(=O)(OCC)c1nc(/C=C/c2ccccc2)oc1NCc1ccc(OC)cc1	-1	-5.6*	1	-19	3	-8
O=C(Cc1ccc(F)cc1)NCCc1ccccc1	-1	-0.43	-1	-12	-1	-16
Clc1cc(Cl)cc(C2=NC(Cc3ccccc3)CO2)c1 (centres undefined)	.	-0.2	.	.	.	.
O=C(NCc1ccc2c(c1)OCO2)C1CCC(CNS(=O)(=O)c2ccccc2)CC1 (centres undefined)	-1	-3.8*	-2	-21	2	-3
CN1C(=O)C2(C(C#N)=C(N)Oc3c2oc(CO)cc3=O)c2ccccc21 (centres undefined)	-5	0.26	-1	-5	4	-14
Cc1nnc(SCC(=O)Nc2ccc(N3CCOCC3)cc2)o1	-6	.	-3	-11	5	2
CCOc1ccc(C2=C(C=Nc3c(C)n(C)n(-c4ccccc4)c3=O)C(c3ccc(F)cc3)c3ccccc3O2)cc1 (centres undefined)	2	0.0033	-3	-5	3	5
Cc1cc2ncn(C(=O)N3CCC(C)CC3)c2cc1C	-1	-6.5*	2	-12	6	-16
CCN1C(=O)CC(C(=O)Nc2ccc(F)cc2)SC1=Nc1cccc(OC)c1 (centres undefined)	0	.	-4	-11	16	17
c1ccc(-c2noc(CSc3nnc(Cc4cccs4)n3-c3ccccc3)n2)cc1	-2	-4.7*	-2	-18	7	-11
CCOc1ccc(NC(=O)CSC(N)=O)cc1	.	-4.7*	.	.	.	.
COc1ccc(-c2cc3nc[nH]c(=O)c3s2)cc1	-1	0.27	3	39	8	6
O=C(N/N=C/c1ccc(Br)cc1)c1ccccc1-n1cccc1	3	-2.6	1	-12	4	8
COc1ccc(C(CC(=O)c2ccccc2)S(=O)(=O)c2ccc(C)cc2)cc1 (centres undefined)	-2	0.036	2	-19	2	-22
Cc1ccc(S(=O)(=O)N(CC(=O)NCCSc2ccccn2)c2cc(C)cc(C)c2)cc1	3	-6.4*	-2	-10	8	-7
Cc1cc(C(=O)CSc2n[nH]c(-c3ccccc3F)n2)c(C)n1Cc1cccs1	-2	-3.5	3	-6	0	-7
O=C1C2=C(Nc3ccccc3SC2c2ccco2)c2ccccc21 (centres undefined)	4	-5.1*	6	-10	6	-12
Cc1nc(CS(=O)(=O)c2ccc(Cl)cc2)cc(Sc2ccccc2Cl)n1	-1	-4.5*	2	-7	14	-3
